# Laboratory results from ChEMBL document CHEMBL3853342, “Design, synthesis and biological evaluation of novel benzo-α-pyrone containing piperazine derivatives as potential BRAFV600E inhibitors” (Bioorg Med Chem Lett, 2016).
# The source made the active and inactive calls. The calls are words filed in the database; no cut-off is given here.
# Legend:
# [1] = test system: WM 266-4; assay: Induction of apoptosis in human WM266.4 cells assessed as late apoptotic cells at 4 uM after 24 hrs by Annexin V-FITC/propidium iodide based flow cytometric analysis (reference value: 5.04 %); type: functional
# In short: (§1)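 Apoptosis in WM266-4 (BRAF V600E) cells after 24 h at 0, 2, 4 or 8 µM, by Annexin V-FITC/PI dual staining and flow cytometry. Percentages of apoptotic cells were calculated. Three independent experiments.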
# [2] = Induction of apoptosis in human WM1361 cells assessed as necrotic cells at 20 uM after 24 hrs by Annexin V-FITC/propidium iodide based flow cytometric analysis (reference value: 0.860 %); type: functional
# [3] = Cell cycle arrest in human WM266.4 cells assessed as accumulation at S phase at 8 uM after 36 hrs by propidium iodide staining based FACS analysis (reference value: 29.51 %); settings: WM 266-4
# [4] = test system: WM 266-4; assay: Induction of apoptosis in human WM266.4 cells assessed as viable cells at 8 uM after 24 hrs by Annexin V-FITC/propidium iodide based flow cytometric analysis (reference value: 92.9 %); type: functional; settings: WM 266-4, 24 h, read-out: Activity; in short: as §1
# [5] = test system: WM 266-4; assay: Induction of apoptosis in human WM266.4 cells assessed as late apoptotic cells at 2 uM after 24 hrs by Annexin V-FITC/propidium iodide based flow cytometric analysis (reference value: 5.04 %); type: functional; in short: as §1
# [6] = test system: WM 266-4; assay: Induction of apoptosis in human WM266.4 cells assessed as increase in apoptotic cells after 24 hrs by Annexin V-FITC/propidium iodide based flow cytometric analysis; type: functional, cell-based; in short: as §1
# [7] = Induction of apoptosis in human WM1361 cells assessed as early apoptotic cells at 40 uM after 24 hrs by Annexin V-FITC/propidium iodide based flow cytometric analysis (reference value: 1.02 %); type: functional
# [8] = Cell cycle arrest in human WM266.4 cells assessed as accumulation at G0/G1 phase at 2 uM after 24 hrs by propidium iodide staining based FACS analysis (reference value: 56.58 %); type: functional; settings: WM 266-4
# In short: (§2)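 WM266-4 (BRAF V600E melanoma) cells exposed to 0, 2, 4 or 8 µM for 24 h. Cell-cycle distribution by flow cytometry, with G1, S and G2/M fractions gated. Three independent experiments.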
# [9] = test system: WM 266-4; assay: Induction of apoptosis in human WM266.4 cells assessed as early apoptotic cells at 2 uM after 24 hrs by Annexin V-FITC/propidium iodide based flow cytometric analysis (reference value: 1.60 %); type: functional; in short: as §1
# [10] = Cell cycle arrest in human WM266.4 cells assessed as accumulation at G2/M phase at 2 uM after 24 hrs by propidium iodide staining based FACS analysis (reference value: 14.39 %); type: functional; settings: WM 266-4; in short: as §2
# [11] = Cytotoxicity against human 293T cells assessed as cell growth inhibition after 24 hrs by MTT assay; type: toxicity, cell-based, HEK-293T
# [12] = test system: WM 266-4; assay: Induction of apoptosis in human WM266.4 cells assessed as early apoptotic cells at 8 uM after 24 hrs by Annexin V-FITC/propidium iodide based flow cytometric analysis (reference value: 1.60 %); type: functional; in short: as §1
# [13] = Induction of apoptosis in human WM1361 cells assessed as late apoptotic cells at 60 uM after 24 hrs by Annexin V-FITC/propidium iodide based flow cytometric analysis (reference value: 2.96 %); type: functional
# [14] = test system: WM 266-4; assay: Induction of apoptosis in human WM266.4 cells assessed as late apoptotic cells at 8 uM after 24 hrs by Annexin V-FITC/propidium iodide based flow cytometric analysis (reference value: 5.04 %); type: functional; in short: as §1
# [15] = Induction of apoptosis in human WM1361 cells assessed as viable cells at 40 uM after 24 hrs by Annexin V-FITC/propidium iodide based flow cytometric analysis (reference value: 95.2 %); type: functional; settings: WM1361, 24 h, read-out: Activity
# [16] = test system: WM 266-4; assay: Induction of apoptosis in human WM266.4 cells assessed as necrotic cells at 2 uM after 24 hrs by Annexin V-FITC/propidium iodide based flow cytometric analysis (reference value: 0.435 %); type: functional; in short: as §1
# [17] = test system: WM 266-4; assay: Induction of apoptosis in human WM266.4 cells assessed as necrotic cells at 8 uM after 24 hrs by Annexin V-FITC/propidium iodide based flow cytometric analysis (reference value: 0.435 %); type: functional; in short: as §1
# [18] = Cell cycle arrest in human WM266.4 cells assessed as accumulation at S phase at 2 uM after 24 hrs by propidium iodide staining based FACS analysis (reference value: 29.03 %); type: functional; settings: WM 266-4; in short: as §2
# [19] = Cell cycle arrest in human WM266.4 cells assessed as accumulation at S phase at 8 uM after 24 hrs by propidium iodide staining based FACS analysis (reference value: 29.03 %); type: functional; settings: WM 266-4; in short: as §2
# [20] = test system: WM 266-4; assay: Induction of apoptosis in human WM266.4 cells assessed as DNA fragmentation up to 8 uM after 24 hrs by agarose gel electrophoresis; type: functional, cell-based
# In short: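 DNA ladder assay: WM266-4 cells cultured at 37 °C for 24 h with 0, 2, 4 or 8 µM. DNA isolated and run on 2.0% agarose gel beside 2000 bp and 15000 bp markers. Untreated cells served as control.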
# [21] = Induction of apoptosis in human WM1361 cells assessed as necrotic cells at 60 uM after 24 hrs by Annexin V-FITC/propidium iodide based flow cytometric analysis (reference value: 0.860 %); type: functional
# [22] = Induction of apoptosis in human WM1361 cells assessed as viable cells at 20 uM after 24 hrs by Annexin V-FITC/propidium iodide based flow cytometric analysis (reference value: 95.2 %); type: functional; settings: WM1361, 24 h, read-out: Activity
# [23] = Induction of apoptosis in human WM1361 cells assessed as late apoptotic cells at 20 uM after 24 hrs by Annexin V-FITC/propidium iodide based flow cytometric analysis (reference value: 2.96 %); type: functional
# [24] = test system: WM 266-4; assay: Induction of apoptosis in human WM266.4 cells assessed as early apoptotic cells at 4 uM after 24 hrs by Annexin V-FITC/propidium iodide based flow cytometric analysis (reference value: 1.60 %); type: functional; in short: as §1
# [25] = Cell cycle arrest in human WM266.4 cells assessed as accumulation at G2/M phase at 8 uM after 12 hrs by propidium iodide staining based FACS analysis (reference value: 5.79 %); settings: WM 266-4
# [26] = test system: WM 266-4; assay: Induction of apoptosis in human WM266.4 cells assessed as viable cells at 4 uM after 24 hrs by Annexin V-FITC/propidium iodide based flow cytometric analysis (reference value: 92.9 %); type: functional; settings: WM 266-4, 24 h, read-out: Activity; in short: as §1
# [27] = Antiproliferative activity against human WM1361 cells assessed as cell growth inhibition after 24 hrs by MTT assay; type: functional, cell-based; settings: WM1361, 24 h
# [28] = Cell cycle arrest in human WM266.4 cells assessed as accumulation at G0/G1 phase at 8 uM after 12 hrs by propidium iodide staining based FACS analysis (reference value: 64.70 %); settings: WM 266-4
# [29] = Induction of apoptosis in human WM1361 cells assessed as early apoptotic cells at 60 uM after 24 hrs by Annexin V-FITC/propidium iodide based flow cytometric analysis (reference value: 1.02 %); type: functional
# [30] = Cell cycle arrest in human WM266.4 cells assessed as accumulation at G2/M phase at 4 uM after 36 hrs by propidium iodide staining based FACS analysis (reference value: 5.79 %); type: functional; settings: WM 266-4
structure (smiles),measurement,setting,value
O=c1oc2ccccc2c(N2CCN(C(c3ccccc3)c3ccccc3)CC2)c1CO,Activity,[1],21.2%
same,Activity,[2],1.36%
same,Activity,[3],8.26%
same,viability at 8 µM,[4],37.1%
same,Activity,[5],14.5%
same,Activity,[6],Dose-dependent effect
same,Activity,[7],0.856%
same,Activity,[8],65.8%
same,Activity,[9],13.4%
same,Activity,[10],12.6%
same,CC50 at 24 h,[11],> 50 µM
same,Activity,[12],27.1%
same,Activity,[13],5.29%
same,Activity,[14],32.7%
same,viability at 40 µM,[15],92.9%
same,Activity,[16],5.06%
same,Activity,[17],3.07%
same,Activity,[18],21.6%
same,Activity,[19],6.48%
same,Activity,[20],Active
same,Activity,[21],1.31%
same,viability at 20 µM,[22],94.1%
same,Activity,[23],3.36%
same,Activity,[24],24.4%
same,Activity,[25],12.2%
same,viability at 4 µM,[26],52.5%
same,IC50,[27],21.1 µM
same,Activity,[28],66.2%
same,Activity,[29],1.61%
same,Activity,[30],2.41%
